# Compounds with a hit are over-represented: about 5.8% of the library has one in this group of screens.
# Rev-RRE block = HIV-1 Rev-RRE binding inhibitors, primary screen, biochemical, FRET, protein-RNA interaction. 97,000 tested, 0.79% active. AID 704, 2007. P05866. inhibition, % at 8 µM. Rev peptide-RRE RNA binding;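 active means inhibition above the screen-wide mean plus 3 SD, cut at about 35% in these data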;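 further: 0% = median DMSO wells and 100% = median Neomycin B control wells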
#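 assay system = Cy5-tagged RRE RNA duplex with fluorescein-tagged Rev peptide | incubation = 5 + 15 min at 25 °C | also added = labelled Rev peptide | measure = % inhibition of FRET ratio versus controls | benchmarks = DMSO wells as 0% and neomycin B wells as 100% inhibition | measured by = FRET fluorescence readout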
# Plk1 PBD FP = Plk1 polo box domain binding inhibitors, primary screen, biochemical, fluorescence polarization; Serine/threonine-protein kinase PLK1 (Homo sapiens), P53350; Plk1 PBD phosphopeptide binding; inhibition, %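 (tested at about 20 µM)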; 97,000 tested, 0.13% active; AID 693, 2007; in the data active means inhibition above about 34%, passing the limit was not always enough
# PLK1 inh = human PLK1 kinase inhibitors, primary screen, biochemical, TR-FRET | Serine/threonine-protein kinase PLK1 (Homo sapiens), P53350 | recombinant PLK1 kinase, TR-FRET peptide phosphorylation | inhibition, % at 10 µM | 97,000 tested, 0.53% active;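 active means inhibition of 50% or more in the single-concentration screen; inactive means inhibition below 50%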;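 further: 0% = DMSO max control and 100% = H-89 dihydrochloride min control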
# Cav3 T inh = Cav3.2 calcium influx blockers – cell-based, Fluo-4 calcium fluorescence, FDSS, MLSMR library, primary screen | 100,000 tested, 4% active | Cav3.2-expressing cells; active compounds read low | Voltage-dependent T-type calcium channel subunit alpha-1H (Homo sapiens), O95180 | B-score at 10 µM;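 active means single-dose well whose peak fluorescence ratio is a statistical outlier from its plate by either plate-standardised score or position-corrected B-score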
# PTK2B oligo ant = antagonists of Pyk2 self-association, primary screen, Q293 cells, FERM NanoBiT luminescence, HTS | Protein-tyrosine kinase 2-beta (Homo sapiens), Q14289 | active compounds read low | z-score (the deposit names both 25 µM and 10 µM) | 99,000 tested, 0.83% active | AID 1347419, 2020;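 active means Z-score of -3 or lower, scaled per plate to the spread of control and sample wells; inactive means z-score above -3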;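 further: negative z-score means lost luminescence so less FERM oligomerization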
# FAK blocker = FAK kinase inhibitors, primary screen, biochemical; biochemical FAK kinase activity assay; Focal adhesion kinase 1 (Homo sapiens), Q05397; inhibition, %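 (tested at 7 µM)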; 97,000 tested, 0.84% active; in the data active means inhibition above about 19%;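 further: 0% = DMSO and 100% = reference compound high control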
# * marks the source's active call; other numbers are inactive results; x = no result shown; [ ] = remark or other dose.
SMILES,Rev-RRE block,Plk1 PBD FP,PLK1 inh,Cav3 T inh,PTK2B oligo ant,FAK blocker
CCCSc1nc(C)c(CC(=O)O)c(=O)[nH]1,4.6,-3.4,2.8,1.09,0.35,-2.5
O=C(c1ccc2c(=O)n3c(nc2c1)CCCCC3)N1CCN(C(c2ccccc2)c2ccccc2)CC1,-8.8,17.0,-2.7,-4.82*,-1.73,2.8
Cc1cc(/C=C2\SC(=S)N(Cc3ccco3)C2=O)c(C)n1-c1cccnc1,95.0*[fluorescence artefact?],-153.0,-22.0,x,-0.82,3.9
O=C(Nc1cccc(C(F)(F)F)c1)c1ccc2nc(N3C(=O)CCC3=O)sc2c1,4.5,-1.9,0.9,0.763,0.91,-1.8
COc1ccc(-c2oc(NC(=O)c3ccc(C)cc3)c(C#N)c2-c2ccc(OC)cc2)cc1,11.0,-19.1,-13.4,-3.58*,-1.97,0.5
N#Cc1c(NC(=O)CSc2n[nH]c(N)n2)oc(-c2ccccc2)c1-c1ccccc1,16.1,2.7,0.6,-3.59,-3.38*,-1.3
N#Cc1cccc(C(c2nnnn2C2CCCC2)N2CCC(Cc3ccccc3)CC2)c1 (stereo unspecified),6.4,6.3,-20.6,-7*,-4.39*,0.0
Cc1ccc(C(c2nnnn2C2CCCC2)N2CCN3CCCC3C2)cc1 (stereo unspecified),2.1,-12.6,-7.1,0.107,0.05,-2.1
O=C(O)CSc1nc2ccccc2[nH]1,0.3,23.0,-22.7,-0.0913,0.38,1.1
Cc1nn(C)c(C)c1CNC(=O)c1cnn2c1NC(c1ccccc1)CC2C(F)(F)F (stereo unspecified),3.1,-21.4,-11.6,-0.0588,-1.05,-1.5
COc1ccc(C2C(C#N)=C(N)Oc3cc4c(cc32)OCO4)cc1 (stereo unspecified),7.7,11.1,-1.0,-4.04*,-1.21,1.9
CCOc1ccccc1C1C(C#N)=C(N)Oc2cc(N)ccc21 (stereo unspecified),5.2,-8.0,-9.8,0.132,-2.11,1.0
Cc1ccccc1OCC(=O)N/N=C/c1ccc(Sc2nc3ccccc3s2)o1,6.8,-33.6,-11.0,-6.85*,0.19,1.4
CCOc1ccc2c(c1)sc(=NC(=O)C1CC1)n2C,3.4,-29.6,-5.7,-1.46,-1.14,-0.6
CCOC(=O)c1ccc(N=C2S/C(=C\c3cc(C)n(-c4cccnc4)c3C)C(=O)N2C)cc1,-9.7,-7.5,-12.3,-0.454,-0.97,-1.9
CCCCSc1nnc(-c2c[nH]c3ccccc23)n1C,7.0,-18.1,68.8*,0.405,x,-1.3
CN1CCn2c1nc(N1CCOCC1)nc2=O,3.1,6.8,2.2,-0.227,0.44,0.5
CCOc1cc(C)nc(NCCc2ccc(OC)c(OC)c2)n1,6.8,-13.1,-5.6,-0.977,-1.39,-1.4
CCOC(=O)c1cccc(Nc2nc(-c3cccnc3)nc3ccccc23)c1,8.9,5.0,-19.2,x,-3.65*,17.3
CN(Cc1ccccc1)C(=O)c1cccc(N2C(=O)NC3CC2(C)Oc2ccccc23)c1 (stereo unspecified),0.8,16.2,-2.3,-1.26,-1.15,-0.2
Cn1c(CO)cnc1SCc1ccc(Cl)cc1,4.5,1.1,-1.1,0.00418,0.23,-0.3
Cc1ccc(OCC(=O)NC2CCS(=O)(=O)C2)cc1 (stereo unspecified),13.0,-0.7,-5.7,-4.69*,1.2,0.6
COc1ccc(CCC(=O)N2CC(C)OC(C)C2)cc1 (stereo unspecified),7.6,-8.5,-4.9,0.0271,0.44,-2.0
COc1cccc(-c2csc(N3CCN(C(=O)Nc4ccc(F)cc4)CC3)n2)c1,-1.2,-28.0,-7.5,-6.48*,-0.02,-0.2
O=C(OCn1nnc2ccccc2c1=O)c1cn(-c2ccccc2)nc1-c1cccnc1,13.8,-4.1,-17.5,x,-4.07*,6.1
SMILES,Rev-RRE block,Plk1 PBD FP,PLK1 inh,Cav3 T inh,PTK2B oligo ant,FAK blocker
CCNc1nc2c(c(=O)n(Cc3ccccc3)c(=O)n2C)n1Cc1ccccc1,8.3,-8.8,-1.7,-1.79,-3.48*,0.9
CCCCN(CCCC)S(=O)(=O)c1ccc2oc(C(=O)N3CCOCC3)c(C)c2c1,-5.6,-4.0,-0.7,-4.66*,-0.9,-4.3
CCOC(=O)c1cnc(-n2nc(C)cc2C)nc1NC(C)c1ccccc1 (stereo unspecified),x,x,x,-8.81*,-2.76,x
CCC(C)(C)NC(=O)C(c1cccc(OC)c1)N(C(=O)c1ccn[nH]1)c1cccc(OC)c1 (stereo unspecified),-0.7,-13.0,-14.4,-5.09*,-1.36,2.9
COc1cc(CC(=O)NNC(=O)c2cc(C)oc2C)cc(OC)c1OC,x,x,x,x,0.17,x
CCOC(=O)c1c(NC(=O)CSc2nnc(-c3ccco3)o2)sc(C)c1C,5.1,20.0,-5.3,-2.96,0.38,0.5
N=c1n(CCN2CCCCC2)c2ccccc2n1CC(O)c1ccc(Cl)c(Cl)c1 (stereo unspecified),4.8,-12.8,62.7*,-2.6,0.83,-1.1
Cc1ccc(C2CC(C(F)(F)F)n3ncc(C(N)=O)c3N2)cc1 (stereo unspecified),4.2,24.8,5.2,-0.0441,0.93,2.5
COc1ccc(-c2oc(NC(C)=O)c(C#N)c2-c2ccc(OC)cc2)cc1,18.3,-15.3,-4.8,-0.722,-0.92,2.1
COc1cc(/C=C2\SC(c3ccc(C)cc3)=NC2=O)cc(OC)c1O,50.2*[fluorescence artefact?],-21.2,-13.3,0.0332,0.02,3.9
COC(=O)c1cc2c(C)cc3ccc(C)cn3c-2c1C(=O)OC,36.5*,-18.8,-13.3,-0.48,-0.15,0.9
Cc1ccc(C2C(C#N)=C(N)Oc3c2sc2ccccc32)o1 (stereo unspecified),94.2*[fluorescence artefact?],-121.7,-2.9,-1.56,x,6.7
COC(=O)C1=C(C)OC(N)=C(C#N)C1c1cc(OC)c(OCC(N)=O)cc1Cl (stereo unspecified),8.3,-9.3,-4.8,1.3,-0.13,-3.7
COc1ccc(NC(=O)N2CCN(c3cccc(C(F)(F)F)c3)CC2)cc1,9.7,22.7,-6.9,-0.0149,0.59,0.7
O=C(NC(CSCc1ccccc1)C(=O)N/N=C/c1ccc(O)cc1O)c1ccc([N+](=O)[O-])cc1 (stereo unspecified),8.2,-21.4,-19.8,-4.7*,-1.59,0.6
CCOC(=O)C1=C(C)N(CCCC(=O)O)C(=O)NC1c1ccc(Br)cc1 (stereo unspecified),x,x,x,0.629,x,x
CCCCCCCC(=O)NC(Nc1ccc(S(N)(=O)=O)cc1)C(Cl)(Cl)Cl (stereo unspecified),10.6,8.4,-4.9,-4.45,0.39,0.8
N#Cc1nc(COc2ccc(Cl)cc2)oc1NCc1ccc2c(c1)OCO2,16.3,2.7,-22.1,-0.121,-1.28,1.0
Cc1ccc(C(C(=O)NCc2ccco2)N(C(=O)Cn2nnc3ccccc32)c2ccccc2)o1 (stereo unspecified),3.8,6.4,-10.3,x,-1.03,-2.4
CCOC(=O)c1cc(S(=O)(=O)N2CCN(C(=O)OCC)CC2)cn1C,0.3,-43.7,-2.6,1.1,1.49,-1.6
Cc1ccc(S(=O)(=O)N[C@H](C(=O)OCn2nnc3ccccc3c2=O)C(C)C)cc1,6.5,-25.4,-15.9,-3.77*,0.96,1.9

# Screens from PubChem BioAssay.
